ChEMBL document CHEMBL1143241, “Development of potent, allosteric dual Akt1 and Akt2 inhibitors with improved physical properties and cell activity” (Bioorg Med Chem Lett, 2008)
≈ marks a conversion by molar mass, not a printed value.

Legend:
[1] = Inhibition of PKA
Procedure, shortened: (§1)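 In vitro enzyme inhibition assay following a previously reported protocol. Each IC50 is the average of at least three determinations.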

[2] = target: T1, RAC-alpha serine/threonine-protein kinase (Homo sapiens, UniProt P31749); assay: Inhibition of Akt1 by cell-based IPKA assay
[3] = Inhibition of PKC; procedure, shortened: as §1
[4] = target: T2, RAC-gamma serine/threonine-protein kinase (Homo sapiens, UniProt Q9Y243); assay: Inhibition of Akt3
[5] = target: T3, Serine/threonine-protein kinase Sgk1 (Homo sapiens, UniProt O00141); assay: Inhibition of SGK; procedure, shortened: as §1
T3 sequence (O00141 whole entry): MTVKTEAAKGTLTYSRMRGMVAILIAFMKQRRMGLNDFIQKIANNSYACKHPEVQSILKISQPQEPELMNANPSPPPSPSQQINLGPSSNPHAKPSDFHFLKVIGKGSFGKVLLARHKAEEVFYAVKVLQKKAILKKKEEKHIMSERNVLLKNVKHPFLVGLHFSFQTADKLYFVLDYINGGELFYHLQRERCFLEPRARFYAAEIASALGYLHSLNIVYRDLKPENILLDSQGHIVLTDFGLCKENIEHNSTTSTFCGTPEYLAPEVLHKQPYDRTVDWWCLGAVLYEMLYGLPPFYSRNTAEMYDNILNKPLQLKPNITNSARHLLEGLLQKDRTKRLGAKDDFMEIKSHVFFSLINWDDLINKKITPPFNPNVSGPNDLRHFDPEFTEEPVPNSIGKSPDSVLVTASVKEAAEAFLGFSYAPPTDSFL

[6] = target: T4, RAC-beta serine/threonine-protein kinase (Homo sapiens, UniProt P31751); assay: Inhibition of Akt2; procedure, shortened: as §1
[7] = target: T1, RAC-alpha serine/threonine-protein kinase; assay: Inhibition of Akt1; procedure, shortened: as §1
[8] = Solubility at pH 7.4 in 98% saline; format: physicochemical
[9] = target: T4, RAC-beta serine/threonine-protein kinase; assay: Inhibition of Akt2 by cell-based IPKA assay
[10] = target: T2, RAC-gamma serine/threonine-protein kinase; assay: Inhibition of Akt3 by cell-based IPKA assay

T4 sequence (P31751 whole entry): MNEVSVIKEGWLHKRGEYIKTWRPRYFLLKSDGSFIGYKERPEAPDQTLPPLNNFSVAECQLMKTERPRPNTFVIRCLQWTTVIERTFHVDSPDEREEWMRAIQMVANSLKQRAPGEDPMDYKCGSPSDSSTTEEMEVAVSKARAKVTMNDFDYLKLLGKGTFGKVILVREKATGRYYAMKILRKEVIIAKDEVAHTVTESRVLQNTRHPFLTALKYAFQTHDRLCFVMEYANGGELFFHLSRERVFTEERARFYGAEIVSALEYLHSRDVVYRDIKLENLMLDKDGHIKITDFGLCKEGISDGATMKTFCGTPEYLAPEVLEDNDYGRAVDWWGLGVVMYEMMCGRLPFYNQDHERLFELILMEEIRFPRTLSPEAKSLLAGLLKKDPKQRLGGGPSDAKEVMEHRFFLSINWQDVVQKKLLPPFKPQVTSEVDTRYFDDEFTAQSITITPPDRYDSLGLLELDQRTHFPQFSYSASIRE
T2 sequence (Q9Y243 whole entry): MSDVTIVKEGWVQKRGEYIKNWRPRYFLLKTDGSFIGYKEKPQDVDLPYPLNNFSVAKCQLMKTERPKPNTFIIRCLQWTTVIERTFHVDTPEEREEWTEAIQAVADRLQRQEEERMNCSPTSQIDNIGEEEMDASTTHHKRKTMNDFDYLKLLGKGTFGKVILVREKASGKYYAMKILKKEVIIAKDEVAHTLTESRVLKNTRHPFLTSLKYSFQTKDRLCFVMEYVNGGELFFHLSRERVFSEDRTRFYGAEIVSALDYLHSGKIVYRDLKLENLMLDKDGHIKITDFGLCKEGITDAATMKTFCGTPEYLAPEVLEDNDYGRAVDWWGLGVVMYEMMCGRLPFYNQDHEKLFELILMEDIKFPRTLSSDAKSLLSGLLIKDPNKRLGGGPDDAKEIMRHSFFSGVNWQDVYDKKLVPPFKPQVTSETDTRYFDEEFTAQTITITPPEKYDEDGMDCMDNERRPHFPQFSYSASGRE
T1 sequence (P31749 whole entry): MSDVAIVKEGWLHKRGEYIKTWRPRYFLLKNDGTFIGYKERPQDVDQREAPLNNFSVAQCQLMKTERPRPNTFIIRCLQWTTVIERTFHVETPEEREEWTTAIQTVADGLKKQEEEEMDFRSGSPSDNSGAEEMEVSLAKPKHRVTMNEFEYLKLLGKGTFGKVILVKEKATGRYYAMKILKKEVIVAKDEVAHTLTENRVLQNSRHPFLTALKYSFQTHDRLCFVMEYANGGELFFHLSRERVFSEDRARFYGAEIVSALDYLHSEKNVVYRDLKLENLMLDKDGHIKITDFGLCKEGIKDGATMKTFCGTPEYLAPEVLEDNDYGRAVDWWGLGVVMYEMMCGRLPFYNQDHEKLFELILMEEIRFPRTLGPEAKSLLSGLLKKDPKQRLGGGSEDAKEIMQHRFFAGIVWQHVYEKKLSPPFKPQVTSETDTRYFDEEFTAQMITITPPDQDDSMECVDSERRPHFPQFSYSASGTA

Row | SMILES | IC50 [1] [nM] | IC50 [2] [nM] | IC50 [3] [nM] | IC50 [4] [nM] | IC50 [5] [nM] | IC50 [6] [nM] | IC50 [7] [nM] | solubility [8] [mg/mL] | IC50 [9] [nM] | IC50 [10] [nM]
1 | CCN(CC)CCNC(=O)c1ccc2nc(-c3ccccc3)c(-c3ccc(CN4CCC(n5c(=O)[nH]c6ccccc65)CC4)cc3)nc2c1 | > 50000 | 253 | > 50000 | 7200 | > 50000 | 212 | 138 | 18 (≈ 27.5 mM) | 276 | > 10000
2 | CCN(CC)CCNC(=O)c1ccc2nc(-c3ccc(CN4CCC(n5c(=O)[nH]c6ccccc65)CC4)cc3)c(-c3ccccc3)nc2c1 | > 50000 | 368 | > 50000 | 7400 | > 50000 | 359 | 458 | 18 (≈ 27.5 mM) | 617 | 8000
3 | O=c1[nH]c2ccccc2n1C1CCN(Cc2ccc(-c3nc4ccc(-c5nnn[nH]5)cc4nc3-c3ccccc3)cc2)CC1 | – | – | – | – | – | – | – | 18 (≈ 31.1 mM) | – | –
4 | O=C(O)c1ccc2nc(-c3ccc(CN4CCC(n5c(=O)[nH]c6ccccc65)CC4)cc3)c(-c3ccccc3)nc2c1 | – | – | – | – | – | – | – | 18 (≈ 32.4 mM) | – | –
5 | O=C(O)c1ccc2nc(-c3ccccc3)c(-c3ccc(CN4CCC(n5c(=O)[nH]c6ccccc65)CC4)cc3)nc2c1 | – | – | – | – | – | – | – | 18 (≈ 32.4 mM) | – | –
6 | O=c1[nH]c2ccccc2n1C1CCN(Cc2ccc(-c3nc4cc(-c5nnn[nH]5)ccc4nc3-c3ccccc3)cc2)CC1 | – | – | – | – | – | – | – | 18 (≈ 31.1 mM) | – | –
